Measured values as given in ChEMBL document CHEMBL3414559, “Novel C-4 heteroaryl 13-cis-retinamide Mnk/AR degrading agents inhibit cell proliferation and migration and induce apoptosis in human breast and prostate cancer cells and suppress growth of MDA-MB-231 human breast and CWR22Rv1 human prostate tumor xenografts in mice” (J Med Chem, 2015).

Legend:
MDA-MB-468 = experiment: Growth inhibition of human MDA-MB-468 cells by MTT assay; type: functional
Outline: (§1)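 Cells grown in RPMI 1640 with 10% FBS, plated at 2500 cells/well, treated across a dose range; growth read by MTT. GI50 taken from dose–response curves by nonlinear regression, at least three independent experiments.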

MCF7 = experiment: Growth inhibition of human MCF7 cells by MTT assay; type: functional; outline: as §1
[1] = Growth inhibition of human SKBR3 cells by MTT assay; type: functional; details: SK-BR-3; outline: as §1
MDA-MB-231 = experiment: Growth inhibition of human MDA-MB-231 cells by MTT assay; type: functional; outline: as §1
LNCaP = experiment: Growth inhibition of human LNCAP cells by MTT assay; type: functional; outline: as §1
[2] = Growth inhibition of human CWR22Rv1 cells by MTT assay; type: functional, CWR22R; details: 22Rv1; outline: as §1
[3] = Growth inhibition of human PC3 cells by MTT assay; type: functional; details: PC-3; outline: as §1

SMILES | GI50 (MDA-MB-468) | GI50 (MCF7) | GI50 [1] | GI50 (MDA-MB-231) | GI50 (LNCaP) | GI50 [2] | GI50 [3]
CC1=C(/C=C/C(C)=C/C=C/C(C)=C\C(=O)NCc2ccc(F)cc2)C(C)(C)CCC1n1ccnc1 (centres undefined) | 2.45 µM | 1.93 µM | 5.5 µM | 1.41 µM | – | – | –
CC1=C(/C=C/C(C)=C/C=C/C(C)=C\C(=O)NCc2cccc(F)c2)C(C)(C)CCC1n1ccnc1 (centres undefined) | 3.09 µM | 1.81 µM | 4.24 µM | 1.65 µM | – | – | –
CC1=C(/C=C/C(C)=C/C=C/C(C)=C\C(=O)Nc2ccc(F)cc2)C(C)(C)CCC1n1ccnc1 (centres undefined) | 4.57 µM | 0.4 µM | 25.1 µM | 4.95 µM | 3.89 µM | 8.12 µM | 30.2 µM
CC1=C(/C=C/C(C)=C/C=C/C(C)=C\C(=O)NCCc2ccc(O)cc2)C(C)(C)CCC1n1ccnc1 (centres undefined) | 13.5 µM | 1.9 µM | 1.41 µM | 2.88 µM | – | – | –
